# Assay outcomes from PubChem.
# HSP90 inh – HSP90 inhibitors, primary screen, cell lysate, luminescence. Heat shock protein HSP 90 (rabbit reticulocyte lysate; luciferase refolding). Rabbit reticulocyte lysate, luciferase refolding luminescence, 3 h. inhibition, % at 5.6 µM. 290,000 compounds, 0.91% hits;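 active means inhibition above the screen-wide mean plus 3 SD, computed separately per campaign, cut at about 16% in these data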;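 further: inhibitors lower the luminescence because luciferase stays unfolded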
# SENP8 block-1 – SENP8 protease inhibitors, primary screen, biochemical, luminescence; purified SENP8, Z-RLRGG-aminoluciferin cleavage; inhibition, % at 10 µM; 330,000 compounds, 1.2% hits; in the data active means inhibition above about 50%
# SENP1 FRET inh – human SENP1 catalytic domain inhibitors, primary screen, biochemical, FRET, uHTS; Sentrin-specific protease 1 (Homo sapiens), Q9P0U3; recombinant SENP1 catalytic domain, CyPet-SUMO1-YPet FRET cleavage; inhibition, % at 10 µM; 360,000 compounds, 0.21% hits; AID 624204, 2012;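 active means inhibition at least 30% at 10 µM, raw YFP signal under a set limit, fluorescence ratio 0.5 to 1.5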
# Target sequence (Q9P0U3 419-644 limits assumed): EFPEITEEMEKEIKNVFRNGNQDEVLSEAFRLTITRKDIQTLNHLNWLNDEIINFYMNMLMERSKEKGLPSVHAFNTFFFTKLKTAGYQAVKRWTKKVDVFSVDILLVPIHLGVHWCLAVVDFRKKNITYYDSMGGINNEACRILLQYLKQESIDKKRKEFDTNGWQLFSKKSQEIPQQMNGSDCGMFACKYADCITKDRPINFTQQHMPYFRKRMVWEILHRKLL
#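 system = hSENP1 catalytic domain, recombinant | reagent = SFCypet-SUMO1-SFYpet substrate at 25 nM | doses = one dose per compound, 10 µM, 0.5% DMSO | incubation = enzyme reaction for 50 min at room temperature, dark | measured by = FRET, CFP and YFP emission | controls = no-enzyme low, enzyme-DMSO high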
# SENP8 block-2 – human SENP8 protease inhibitors, primary screen, biochemical, fluorescence, Nedd8 protein substrate, uHTS; Sentrin-specific protease 8 (Homo sapiens), Q96LD8; recombinant SENP8; inhibition, % at 20 µM; 360,000 compounds, 0.64% hits; AID 602440, 2012; in the data active means inhibition mostly above about 40%, no sharp cut-off; inactive means mostly below about 27%
# SENP6 block – SENP6 protease inhibitors, primary screen, biochemical, luminescence, uHTS; Sentrin-specific protease 6 (Homo sapiens), Q9GZR1; Recombinant SENP6 catalytic domain, aminoluciferin luminescence; inhibition, % at 10 µM; 330,000 compounds, 1.8% hits;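 active means inhibition above about 50% at the single tested dose, limit read from the data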
# SENP7 block – SENP7 protease inhibitors, primary screen, biochemical, luminescence, uHTS; recombinant SENP7, Z-RLRGG-aminoluciferin luminescence, 40 min; 330,000 compounds, 1.5% hits; inhibition, % at 5 µM; AID 434973, 2010;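 active means inhibition above about 50% at the single test dose, limit read from the data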
# Target sequence (Q9BQF6 706-1050 limits assumed): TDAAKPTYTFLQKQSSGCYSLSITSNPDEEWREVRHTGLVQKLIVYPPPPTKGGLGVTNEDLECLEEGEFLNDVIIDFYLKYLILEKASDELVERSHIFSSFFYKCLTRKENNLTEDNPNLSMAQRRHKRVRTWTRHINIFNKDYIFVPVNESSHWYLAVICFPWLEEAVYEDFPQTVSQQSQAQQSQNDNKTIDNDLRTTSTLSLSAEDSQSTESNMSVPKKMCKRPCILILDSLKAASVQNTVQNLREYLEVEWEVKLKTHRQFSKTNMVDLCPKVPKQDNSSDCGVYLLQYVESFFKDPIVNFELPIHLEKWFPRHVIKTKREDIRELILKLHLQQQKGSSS
# Numbers stand for hits; i = inactive; nt = no result shown. Compounds with a hit are over-represented: about 2.9% of the library has one in this group of screens.
SMILES,HSP90 inh,SENP8 block-1,SENP1 FRET inh,SENP8 block-2,SENP6 block,SENP7 block
C=C(C)COc1ccc(-c2nc(N)ncc2-c2ccc(Cl)cc2)c(O)c1,i,i,i,i,i,i
Cn1c(=O)c2c(-c3ccccc3)n(-c3cc(Cl)c([N+](=O)[O-])cc3O)cc2n(C)c1=O,nt,nt,i,i,nt,nt
OCC1OC2C(NC(=S)N2c2ccccc2)C(O)C1O (centres undefined),nt,nt,i,i,nt,nt
CCOC(=O)CCSc1nc(C)cc(C(F)(F)F)c1C#N,i,i,76,i,i,i
Nc1cc(OCC(F)(F)F)cc([N+](=O)[O-])c1,i,i,i,i,i,i
CC(C)(CNC(=O)c1ccc(Br)o1)CNC(=O)c1ccc(Br)o1,i,i,i,i,i,i
O=C(/C=C/c1ccccc1)Nc1scc(-c2ccccc2)c1C(=O)O,i,nt,i,i,nt,nt
O=c1oc2ccccc2nc1/C=C(O)/C=C\c1ccccc1,i,i,i,i,i,i
COC(=O)CC(NC(=S)NC(=O)c1ccccc1)c1ccc(Br)cc1 (centres undefined),i,i,i,i,i,i
COc1cccc(-c2nc(N3CCN(C)CC3)c3ccccc3n2)c1O,i,i,i,i,i,i
Cc1cc(-c2ccc(N=Nc3c(S(=O)(=O)O)cc4cc(S(=O)(=O)O)cc(N)c4c3O)c(C)c2)ccc1N=Nc1c(S(=O)(=O)O)cc2cc(S(=O)(=O)O)cc(N)c2c1O,nt,72,nt,nt,i,i
CCOC(=O)[C@]12CCCC=C1N(Cc1ccc3c(c1)OCO3)C(=O)[C@H](CC(=O)N1CCCC1)C2,nt,nt,i,i,nt,nt
COc1ccc(/C=C2/C(=O)N(c3cccc(F)c3)N=C2C)c(OC)c1,i,i,i,41,i,i
Cc1ccc(CCNC(=O)c2cccc(N3CCCC3=O)c2)cc1,i,i,i,i,i,i
C[C@H](CO)N1C[C@H](C)[C@@H](CN(C)C(=O)Nc2ccc3c(c2)OCO3)Oc2ccc(NS(=O)(=O)c3ccc(F)cc3)cc2C1=O,nt,i,i,i,i,i
O=C(COc1ccc2c(c1)CCC2)NCc1ccccc1,i,i,i,i,i,i
COc1cc(N=Nc2ccc(C)cc2S(N)(=O)=O)c(C)cc1N,nt,nt,i,49,nt,nt
Cc1cc(C(=O)Nc2cccc3c2O[C@@H](CN(C)S(C)(=O)=O)[C@H](C)CN([C@@H](C)CO)C3=O)n(C)n1,nt,i,i,i,i,i
CCOc1cc(N2CCOCC2)c(OCC)cc1NC(=O)c1cnccn1,nt,i,i,32,i,i
O=C(NCCc1ccccc1)c1ccc2c(=O)[nH]c3c(C(=O)NCC4CCCO4)sc(=S)n3c2c1 (centres undefined),i,i,54,i,i,i
O=[N+]([O-])c1ccc(N=Nc2c(O)[nH]c3ccc(F)cc23)cc1,i,i,49,i,i,i
CCc1c(C)nc(SCC(=O)N2CCCCC2C)[nH]c1=O (centres undefined),i,i,i,i,i,i
Nc1c(Br)cc2oc(-c3ccccc3)nc2c1Br,i,i,i,i,i,i
CN(C)c1cccc(/C=C(\C#N)c2ccccc2)c1,i,57,i,i,55,i
N/C(=N\OC(=O)c1cc(Cl)ccc1Cl)c1ccccn1,i,65,i,i,51,76
SMILES,HSP90 inh,SENP8 block-1,SENP1 FRET inh,SENP8 block-2,SENP6 block,SENP7 block
CCOc1ccccc1Nc1nc(-c2cccnc2)cs1,i,i,i,i,i,i
N#C/C(=C(/O)c1ccc2c(c1)OCO2)c1nc2cc(C(F)(F)F)ccc2s1,i,54,i,i,i,i
CC1=NN(c2ccccc2)C(=O)/C1=C/c1ccc(Cl)cc1,i,i,i,41,i,i
CCN(C[C@H]1N[C@@](Cc2ccccc2)(C(=O)OC)[C@H]2C(=O)N(Cc3ccccc3)C(=O)[C@@H]12)C(=O)Nc1ccc(C(F)(F)F)cc1,nt,i,i,i,i,i
O=c1oc(-c2cc3ccccc3o2)nc2sc3c(c12)CCCC3,i,i,i,i,i,i
O=c1[nH]c(/C=C/c2cccc3ccccc23)nc2ccccc12,i,i,i,i,i,i
COc1cc(/C=C2/C(=O)NN(c3ccc(C)c(Cl)c3)C2=O)cc([N+](=O)[O-])c1O,i,i,i,50,i,i
CCOC(=O)CC1(C)NC(C(=O)O)C(C)(C)S1 (centres undefined),nt,nt,i,i,nt,nt
Cc1ccc(S(=O)(=O)Nc2ccc3cc([N+](=O)[O-])ccc3c2[N+](=O)[O-])cc1,nt,nt,53,i,nt,nt
CC1=NN(c2ccccc2)C(=O)C1=Cc1ccccc1,nt,nt,i,50,nt,nt
N#Cc1cccnc1N1CCN(C(c2ccnc3ccccc23)c2nnnn2-c2ccc3c(c2)OCCO3)CC1 (centres undefined),nt,nt,i,i,nt,nt
Nc1nn2c(-c3ccccc3)cc(=O)[nH]c2c1N=Nc1ccc(Br)cc1,i,nt,i,41,nt,nt
COc1ccc(/C=C2/C(=O)N(c3ccccc3)N=C2C)cc1Br,i,i,i,46,i,i
COC(=O)[C@@]1(C(C)C)N=C(c2cc(OC)c(OC)c(OC)c2)[C@]2(O1)C(=O)N(C)c1ccc(Cl)cc12,nt,nt,i,i,nt,nt
CC(C)OC(=O)c1ccc(COC(=O)c2cnccn2)cc1,i,i,i,i,59,69
O/N=C/c1ccc(OCc2ccccc2F)c(Cl)c1,i,80,i,i,92,75
NC(=S)NN=Cc1nccc2c(N)cccc12,nt,nt,i,62,nt,nt
O=S(=O)(Nc1ncccn1)c1ccc(NC(=S)Nc2ccc(Cl)cc2)cc1,i,i,i,i,70,i
CN1C(=S)N(c2cccnc2)C(=O)/C1=C\c1ccc(N(C)C)cc1,i,nt,61,i,nt,nt
Cc1ccc(C(=O)NCc2ccccc2CN2CCCC2)cc1S(=O)(=O)N1CCOCC1,nt,i,i,i,i,i
Cc1ccc(NS(=O)(=O)c2cc(NC(=O)c3ccc4c(c3)NC(=O)CS4)ccc2C)c(C)c1,17,i,i,i,i,i
COC(=O)C1=C(C(=O)OC)SC(=C2C(=S)C(C)(C)N(C(=O)CC(C)C)c3ccccc32)S1,i,i,i,59,i,i
O=C(N/N=C/C(Br)=C/c1ccccc1)c1cccs1,i,51,i,i,62,i
O=C(NC1CCCCC1)c1sc(=S)n2c1[nH]c(=O)c1ccccc12,i,i,i,i,i,i
O=C(CSc1n[nH]c(-c2ccc(Br)cc2)n1)N1CCOCC1,nt,i,i,i,i,i
CCCOc1ccc(NC(=O)CC2Nc3ccccc3NC2=O)cc1 (centres undefined),i,i,i,i,i,i
COc1cc(/C=C2/C(=O)NN(c3cccc(C)c3)C2=O)cc([N+](=O)[O-])c1O,i,i,i,48,i,i
COc1ccc(/C=C/c2nc3sc4c(c3c(=O)o2)CCC4)cc1,i,i,i,i,i,i
O=C1C=C(OCCF)CC(c2ccc(Br)cc2)O1 (centres undefined),nt,nt,i,i,nt,nt
COc1cccc(CNC(=O)c2ccc(COc3ccccc3)cc2)c1,i,i,i,i,i,i
